The target of test [1] is T1, Protein kinase C epsilon type (Homo sapiens) (UniProt Q02156).
T1 sequence (whole entry): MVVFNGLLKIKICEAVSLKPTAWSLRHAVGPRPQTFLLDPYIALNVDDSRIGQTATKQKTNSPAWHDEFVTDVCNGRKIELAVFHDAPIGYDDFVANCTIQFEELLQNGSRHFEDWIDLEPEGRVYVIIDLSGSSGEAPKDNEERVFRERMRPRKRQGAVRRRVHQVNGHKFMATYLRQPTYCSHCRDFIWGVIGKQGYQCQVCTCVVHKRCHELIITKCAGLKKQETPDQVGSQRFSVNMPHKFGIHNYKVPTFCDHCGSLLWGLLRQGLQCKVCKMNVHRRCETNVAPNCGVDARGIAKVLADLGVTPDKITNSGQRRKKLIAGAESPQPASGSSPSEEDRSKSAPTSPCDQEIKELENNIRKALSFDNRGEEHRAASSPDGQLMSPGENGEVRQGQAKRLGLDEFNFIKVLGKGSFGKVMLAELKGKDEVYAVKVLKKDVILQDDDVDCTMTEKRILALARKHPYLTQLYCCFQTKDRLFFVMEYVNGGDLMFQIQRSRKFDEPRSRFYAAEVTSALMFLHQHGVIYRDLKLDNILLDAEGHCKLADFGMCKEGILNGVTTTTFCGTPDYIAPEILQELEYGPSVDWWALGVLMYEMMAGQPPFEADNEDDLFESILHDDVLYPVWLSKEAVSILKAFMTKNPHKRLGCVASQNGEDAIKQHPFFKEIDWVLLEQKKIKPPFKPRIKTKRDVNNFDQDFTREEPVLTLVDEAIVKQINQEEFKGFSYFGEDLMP
The test is described as follows: Inhibition of N-terminal GST-fused PKCepsilon (1-737) expressed in baculovirus expression system at 30 uM after 1 hr by off-chip mobility shift assay relative to control. An outline of the steps:
(§1)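 Lipid-activated reactions (phosphatidylserine 50 μg/mL, diacylglycerol 5 μg/mL), no CaCl2. Buffer is 20 mM HEPES pH 7.5, 0.01% Triton X-100, 2 mM DTT, with 1 μM N-FL PKCθ substrate peptide, 10 μM ATP and 5 mM MgCl2. Incubated 1 h at room temperature, n = 2. Product ratio P/(P+S) from electrophoretic peak heights, scaled between no-enzyme (100%) and no-inhibitor (0%) controls.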

The target of test [2] is Protein kinase C iota type (Homo sapiens) (UniProt P41743). The test is described as follows: Inhibition of N-terminal GST-fused PKClota (1-587) expressed in baculovirus expression system at 30 uM after 1 hr by off-chip mobility shift assay relative to control.
The target is the same in test [3]. In words: Inhibition of N-terminal GST-fused PKClota (1-587) expressed in baculovirus expression system at 3 uM after 1 hr by off-chip mobility shift assay relative to control.
For test [4], the target named is Protein kinase C beta type (Homo sapiens) (UniProt P05771). In words: Inhibition of N-terminal GST-fused PKCbeta1 (1-671) expressed in baculovirus expression system at 30 uM after 1 hr by off-chip mobility shift assay relative to control. An outline of the steps: (§2)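 Enzymes purified by glutathione sepharose. DMSO compound stock diluted fourfold into 20 mM HEPES pH 7.5, 0.01% Triton X-100, 2 mM DTT, with phosphatidylserine (50 μg/mL), diacylglycerol (5 μg/mL) and 50 μM CaCl2. Reaction: 1 μM PKCθ substrate peptide (N-FL), 25 μM ATP, 5 mM MgCl2, 1 h at room temperature (n = 2). Read-out is electrophoretic P/(P+S) ratio, normalized to no-enzyme and no-inhibitor controls.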

The target in test [5] is T2, Protein kinase C zeta type (Homo sapiens) (UniProt Q05513).
T2 sequence (whole entry): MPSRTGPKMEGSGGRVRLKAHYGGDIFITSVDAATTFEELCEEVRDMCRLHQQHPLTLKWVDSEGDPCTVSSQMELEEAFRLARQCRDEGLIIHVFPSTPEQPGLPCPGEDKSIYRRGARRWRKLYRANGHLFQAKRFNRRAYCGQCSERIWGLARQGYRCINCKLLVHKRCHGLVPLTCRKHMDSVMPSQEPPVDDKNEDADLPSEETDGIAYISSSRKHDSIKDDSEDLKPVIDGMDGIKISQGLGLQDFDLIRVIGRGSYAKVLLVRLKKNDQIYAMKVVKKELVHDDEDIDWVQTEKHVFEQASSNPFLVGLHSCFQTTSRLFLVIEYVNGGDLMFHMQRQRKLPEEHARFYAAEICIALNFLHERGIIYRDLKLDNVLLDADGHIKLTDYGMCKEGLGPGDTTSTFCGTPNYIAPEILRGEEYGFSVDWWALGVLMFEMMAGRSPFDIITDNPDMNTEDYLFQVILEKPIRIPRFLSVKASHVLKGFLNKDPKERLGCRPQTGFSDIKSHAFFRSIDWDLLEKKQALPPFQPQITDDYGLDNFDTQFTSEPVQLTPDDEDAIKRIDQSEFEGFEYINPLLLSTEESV
In words: Inhibition of N-terminal GST-fused PKCzeta (1-592) expressed in baculovirus expression system at 30 uM after 1 hr by off-chip mobility shift assay relative to control. An outline of the steps: (§3)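 No lipid cofactors and no calcium. Reaction buffer is 20 mM HEPES pH 7.5, 0.01% Triton X-100, 2 mM DTT, with 1 μM PKCθ substrate peptide (N-FL), 5 μM ATP and 5 mM MgCl2. Incubated 1 h at room temperature (n = 2). Electrophoretic mobility shift read-out of P/(P+S); normalized to no-enzyme and no-inhibitor controls.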

The target of test [6] is Protein kinase C theta type (Homo sapiens) (UniProt Q04759). In words: Inhibition of N-terminal GST-fused PKCtheta (1-706) expressed in baculovirus expression system at 30 uM after 1 hr by off-chip mobility shift assay relative to control. Summed up: (§4)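 Buffer is HEPES pH 7.5 (20 mM), 0.01% Triton X-100, 2 mM DTT, with phosphatidylserine (50 μg/mL) and diacylglycerol (5 μg/mL) but no CaCl2. Reaction: 1 μM PKCθ substrate (N-FL), 25 μM ATP, 5 mM MgCl2, 1 h at room temperature, n = 2. Read-out is electrophoretic separation, P/(P+S) ratio, controls as 0% and 100% inhibition.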

Test [7] addresses Protein kinase C alpha type (Homo sapiens) (UniProt P17252). In words: Inhibition of N-terminal GST-fused PKCalpha (1-672) expressed in baculovirus expression system at 30 uM after 1 hr by off-chip mobility shift assay relative to control. An outline of the steps:
as §2

The target in test [8] is Protein kinase C eta type (Homo sapiens) (UniProt P24723). In words: Inhibition of N-terminal GST-fused PKCeta (1-683) expressed in baculovirus expression system at 30 uM after 1 hr by off-chip mobility shift assay relative to control. An outline of the steps:
as §4

The target in test [9] is T3, Sphingosine kinase 2 (Homo sapiens) (UniProt Q9NRA0).
T3 sequence (whole entry): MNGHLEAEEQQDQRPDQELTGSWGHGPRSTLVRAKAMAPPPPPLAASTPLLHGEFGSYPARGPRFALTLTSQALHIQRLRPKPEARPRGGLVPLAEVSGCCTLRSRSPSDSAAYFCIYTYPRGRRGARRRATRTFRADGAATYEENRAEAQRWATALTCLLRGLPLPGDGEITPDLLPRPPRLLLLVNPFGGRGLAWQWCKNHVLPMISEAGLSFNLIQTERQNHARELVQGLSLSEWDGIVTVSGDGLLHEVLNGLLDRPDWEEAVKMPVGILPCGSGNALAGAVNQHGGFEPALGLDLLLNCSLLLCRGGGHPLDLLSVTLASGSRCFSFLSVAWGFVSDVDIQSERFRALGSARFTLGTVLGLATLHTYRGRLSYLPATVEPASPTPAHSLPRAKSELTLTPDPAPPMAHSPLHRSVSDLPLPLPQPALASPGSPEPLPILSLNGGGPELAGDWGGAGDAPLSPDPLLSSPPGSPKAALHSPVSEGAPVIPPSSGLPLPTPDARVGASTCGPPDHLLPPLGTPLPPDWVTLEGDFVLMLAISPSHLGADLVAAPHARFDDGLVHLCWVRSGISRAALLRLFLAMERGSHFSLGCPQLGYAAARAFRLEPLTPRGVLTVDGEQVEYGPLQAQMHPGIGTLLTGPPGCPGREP
The test is described as follows: Inhibition of N-terminal GST-fused sphingosine kinase 2 (1-618) expressed in baculovirus expression system assessed as inhibition of sphingosine phosphorylation after 1 hr by off-chip mobility shift assay. Also on record: concentration or dose not given beside the values. The note with it: concentration not given here. Summed up:
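Glutathione-sepharose-purified GST fusion tested over a concentration series (DMSO stock diluted fourfold in 20 mM HEPES pH 7.5, 0.01% Triton X-100, 2 mM DTT). Reaction: 1 μM sphingosine, 600 μM ATP, 5 mM MgCl2, 1 h at room temperature, n = 4. Electrophoretic P/(P+S) read-out normalized to controls; IC50 fitted.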

Test [10] addresses T2, Protein kinase C zeta type (Homo sapiens). In words: Inhibition of N-terminal GST-fused PKCzeta (1-592) expressed in baculovirus expression system at 3 uM after 1 hr by off-chip mobility shift assay relative to control. An outline of the steps: as §3
Test [11] concerns the target Protein kinase C beta type (Homo sapiens) (UniProt P05771). The test is described as follows: Inhibition of N-terminal GST-fused PKCbeta2 (1-673) expressed in baculovirus expression system at 30 uM after 1 hr by off-chip mobility shift assay relative to control. An outline of the steps: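 Same buffer as the other conventional PKCs (20 mM HEPES pH 7.5, 0.01% Triton X-100, 2 mM DTT), with phosphatidylserine 50 μg/mL, diacylglycerol 5 μg/mL and 50 μM CaCl2. Reaction: 1 μM PKCθ substrate peptide (N-FL), 10 μM ATP, 5 mM MgCl2, 1 h at room temperature, duplicate. Substrate and product separated electrophoretically; inhibition from P/(P+S) versus no-enzyme and no-inhibitor controls.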

Test [12] has as its target Sphingosine kinase 1 (Homo sapiens) (UniProt Q9NYA1). The test is described as follows: Inhibition of N-terminal GST-fused sphingosine kinase 1 (1-384) expressed in baculovirus expression system assessed as inhibition of sphingosine phosphorylation after 1 hr by off-chip mobility shift assay. Also on record: concentration or dose not given beside the values. The note with it: concentration not given here. An outline of the steps: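 GST-fusion enzyme purified on glutathione sepharose. Compound series in DMSO diluted fourfold into 20 mM HEPES pH 7.5, 0.01% Triton X-100, 2 mM DTT. Reaction: 1 μM sphingosine, 25 μM ATP, 5 mM MgCl2, 1 h at room temperature (n = 4). Substrate and product separated electrophoretically; P/(P+S) ratio against no-enzyme and no-inhibitor controls; IC50 from concentration series.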

Test [13] addresses Protein kinase C gamma type (Homo sapiens) (UniProt P05129). In words: Inhibition of N-terminal GST-fused PKCgamma (1-697) expressed in baculovirus expression system at 30 uM after 1 hr by off-chip mobility shift assay relative to control. An outline of the steps: as §2
The target in test [14] is Protein kinase C delta type (Homo sapiens) (UniProt Q05655). In words: Inhibition of N-terminal GST-fused PKCdelta (1-676) expressed in baculovirus expression system at 30 uM after 1 hr by off-chip mobility shift assay relative to control. An outline of the steps: as §1

The results in this text go back to ChEMBL document CHEMBL1817577, “Pachastrissamine (jaspine B) and its stereoisomers inhibit sphingosine kinases and atypical protein kinase C” (Bioorg Med Chem, 2011).

Sphingosine kinase 1 (Homo sapiens), sequence (Q9NYA1 whole entry, the tested form may be a part): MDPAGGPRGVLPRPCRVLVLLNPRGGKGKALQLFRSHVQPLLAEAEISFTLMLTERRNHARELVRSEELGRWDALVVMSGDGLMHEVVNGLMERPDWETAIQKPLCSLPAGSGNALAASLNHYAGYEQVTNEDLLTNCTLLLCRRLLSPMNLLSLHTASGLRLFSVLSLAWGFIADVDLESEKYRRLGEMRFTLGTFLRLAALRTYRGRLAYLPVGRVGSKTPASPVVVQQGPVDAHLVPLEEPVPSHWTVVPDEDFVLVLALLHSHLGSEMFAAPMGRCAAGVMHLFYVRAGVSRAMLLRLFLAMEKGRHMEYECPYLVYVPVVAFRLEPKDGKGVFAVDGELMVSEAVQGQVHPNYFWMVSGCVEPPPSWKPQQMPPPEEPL
Protein kinase C beta type (Homo sapiens), sequence (P05771 2-671 limits assumed): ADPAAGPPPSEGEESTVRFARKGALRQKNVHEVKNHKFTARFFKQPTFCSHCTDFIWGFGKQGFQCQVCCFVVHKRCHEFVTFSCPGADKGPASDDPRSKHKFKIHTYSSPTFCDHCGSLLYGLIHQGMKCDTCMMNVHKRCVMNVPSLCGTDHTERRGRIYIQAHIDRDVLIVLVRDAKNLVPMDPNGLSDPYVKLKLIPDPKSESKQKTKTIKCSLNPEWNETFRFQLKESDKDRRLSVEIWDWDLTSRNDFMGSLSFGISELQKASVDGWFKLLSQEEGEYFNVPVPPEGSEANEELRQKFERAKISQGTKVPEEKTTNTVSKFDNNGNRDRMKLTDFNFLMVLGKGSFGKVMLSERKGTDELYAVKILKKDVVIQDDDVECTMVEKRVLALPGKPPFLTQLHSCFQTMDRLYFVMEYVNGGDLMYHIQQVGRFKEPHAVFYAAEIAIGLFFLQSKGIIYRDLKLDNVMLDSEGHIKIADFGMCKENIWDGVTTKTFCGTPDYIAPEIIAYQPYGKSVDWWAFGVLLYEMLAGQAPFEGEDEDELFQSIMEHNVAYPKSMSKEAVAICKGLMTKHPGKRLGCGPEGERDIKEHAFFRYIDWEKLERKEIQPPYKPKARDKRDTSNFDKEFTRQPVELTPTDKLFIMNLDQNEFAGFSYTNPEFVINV
Protein kinase C theta type (Homo sapiens), sequence (Q04759 whole entry, looked up, the tested form may be a part): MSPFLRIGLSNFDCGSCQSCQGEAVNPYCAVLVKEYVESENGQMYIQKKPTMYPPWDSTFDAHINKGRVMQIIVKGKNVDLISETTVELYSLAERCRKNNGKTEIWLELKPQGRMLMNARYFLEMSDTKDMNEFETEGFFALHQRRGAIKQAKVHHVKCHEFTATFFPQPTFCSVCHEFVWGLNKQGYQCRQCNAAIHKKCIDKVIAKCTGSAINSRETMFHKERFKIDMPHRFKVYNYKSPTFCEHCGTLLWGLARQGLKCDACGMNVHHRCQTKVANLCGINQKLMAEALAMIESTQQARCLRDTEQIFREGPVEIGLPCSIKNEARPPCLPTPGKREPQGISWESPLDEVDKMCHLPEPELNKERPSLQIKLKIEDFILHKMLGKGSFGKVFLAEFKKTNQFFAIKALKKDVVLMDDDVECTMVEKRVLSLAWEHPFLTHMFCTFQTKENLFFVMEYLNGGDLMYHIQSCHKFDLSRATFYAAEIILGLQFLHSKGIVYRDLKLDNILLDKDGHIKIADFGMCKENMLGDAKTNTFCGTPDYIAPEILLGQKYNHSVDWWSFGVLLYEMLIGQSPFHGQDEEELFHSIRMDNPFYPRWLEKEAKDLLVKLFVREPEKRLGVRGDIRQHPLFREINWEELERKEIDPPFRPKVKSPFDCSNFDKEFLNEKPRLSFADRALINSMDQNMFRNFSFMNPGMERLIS
Protein kinase C delta type (Homo sapiens), sequence (Q05655 whole entry, looked up, the tested form may be a part): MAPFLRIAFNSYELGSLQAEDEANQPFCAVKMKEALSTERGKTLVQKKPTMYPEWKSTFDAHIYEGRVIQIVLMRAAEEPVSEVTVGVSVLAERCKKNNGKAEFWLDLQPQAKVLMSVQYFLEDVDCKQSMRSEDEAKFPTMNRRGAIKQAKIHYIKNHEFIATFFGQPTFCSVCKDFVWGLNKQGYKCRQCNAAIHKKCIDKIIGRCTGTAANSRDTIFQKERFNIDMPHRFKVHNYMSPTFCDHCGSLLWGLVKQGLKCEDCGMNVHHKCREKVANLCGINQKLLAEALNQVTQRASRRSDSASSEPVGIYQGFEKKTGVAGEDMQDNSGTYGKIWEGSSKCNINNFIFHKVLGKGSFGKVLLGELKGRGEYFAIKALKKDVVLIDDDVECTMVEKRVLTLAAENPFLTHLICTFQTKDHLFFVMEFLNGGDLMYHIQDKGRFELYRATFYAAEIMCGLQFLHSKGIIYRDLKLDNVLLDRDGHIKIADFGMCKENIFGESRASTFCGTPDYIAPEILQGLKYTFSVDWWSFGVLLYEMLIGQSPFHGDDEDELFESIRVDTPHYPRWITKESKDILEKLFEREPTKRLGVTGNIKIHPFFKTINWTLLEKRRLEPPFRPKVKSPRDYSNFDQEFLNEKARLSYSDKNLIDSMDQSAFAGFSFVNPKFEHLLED
Protein kinase C iota type (Homo sapiens), sequence (P41743 whole entry, looked up, the tested form may be a part): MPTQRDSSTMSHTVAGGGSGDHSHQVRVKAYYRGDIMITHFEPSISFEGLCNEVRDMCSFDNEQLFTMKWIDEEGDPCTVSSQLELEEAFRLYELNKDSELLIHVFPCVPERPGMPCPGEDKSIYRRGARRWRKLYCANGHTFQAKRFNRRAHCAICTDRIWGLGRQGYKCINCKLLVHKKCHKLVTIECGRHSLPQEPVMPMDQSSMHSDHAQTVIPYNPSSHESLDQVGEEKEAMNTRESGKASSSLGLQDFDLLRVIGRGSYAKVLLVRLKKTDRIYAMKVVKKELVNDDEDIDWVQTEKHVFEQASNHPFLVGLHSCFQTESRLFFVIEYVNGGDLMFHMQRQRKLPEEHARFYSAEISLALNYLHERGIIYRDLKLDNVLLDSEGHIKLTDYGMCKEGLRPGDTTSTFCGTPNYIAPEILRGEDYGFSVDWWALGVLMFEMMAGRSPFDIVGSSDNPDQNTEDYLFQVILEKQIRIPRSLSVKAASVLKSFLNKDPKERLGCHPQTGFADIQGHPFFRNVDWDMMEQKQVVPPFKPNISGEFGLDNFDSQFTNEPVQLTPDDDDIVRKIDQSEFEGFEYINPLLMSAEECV

Turning to `CCCCCCCCCCCCCC[C@@H]1OC[C@H](N)[C@@H]1O`, the inhibition in [1] was determined as 37.4%; in [2] it was 98.5%; in test [3], 50%; in test [4], 48.5%; in test [5] it was 100%; in [6] it was 39.8%. In addition, the inhibition turned out to be 32.7% in [7]; 56.6% in [8]; 6.6% in test [9]; 50% in test [10]; 27.9% in test [11]; 4.6% in test [12]. For the same compound, the inhibition in [13] was found to be 48.6%; in test [14], 69.6%.

As for `CCCCCCCCCCCCCC[C@@H]1OC[C@@H](N)[C@H]1O`, the inhibition in [9] and in [12] was 50% each time.

For `CCCCCCCCCCCCCC[C@@H]1OC[C@@H](N)[C@@H]1O`, the inhibition in [1] came out at 29.2%; in test [2], 94.8%; in [3], 50%; in test [4], 45.1%; in test [5], 99.8%; in [6] it was 37.1%. Moreover, the inhibition in test [7] stood at 33.1%; in test [8], 47%; in [9], 0.48%; in test [10], 50%; in test [11], 22.9%; in [12], 0.94%. Also, the inhibition came to 48.5% in [13] and 67.5% in test [14].

With `CCCCCCCCCCCCCC[C@@H]1OC[C@H](N)[C@H]1O`, the inhibition in test [9] and in [12] was 50% throughout.

Consider `CCCCCCCCCCCCCC[C@H]1OC[C@H](N)[C@@H]1O`, for which the inhibition in [9] and in test [12] was 50% in each case.

`CCCCCCCCCCCCCC[C@H]1OC[C@H](N)[C@H]1O`: the inhibition in test [9] and in [12] was 50% in each case.

As to `CCCCCCCCCCCCCC[C@H]1OC[C@@H](N)[C@H]1O`, the inhibition in [9] and in test [12] was 50% each time.

Take `CCCCCCCCCCCCCC[C@H]1OC[C@@H](N)[C@@H]1O`: the inhibition was found to be 26.3% in test [1]; 99.9% in [2]; 50% in test [3]; 79.2% in test [4]; 99.5% in test [5]; 51.2% in test [6]. Further, the inhibition was determined as 34% in test [7]; 55.4% in [8]; 1.8% in test [9]; 50% in test [10]; 43.9% in test [11]; 0.59% in test [12]. The inhibition stood at 47.6% in test [13] and 96.2% in test [14].

In the case of `CCCCCCCCCCCCC/C=C/[C@@H](O)[C@H](CO)N(C)C`, the inhibition in test [1] came to 40.4%; in test [2], 100%; in test [4] it was 68.5%; in test [5] it was 99.1%; in test [6], 47.1%; in test [7], 35%. For the same compound, the inhibition in test [8] worked out at 43.8%; in test [9], 50%; in test [11] it was 44.3%; in test [12] it was 50%; in [13] it was 49.2%; in [14], 83.9%.
